Results on one compound are retold here after ChEMBL document CHEMBL3596101, “The Mechanism of Ca(2+) Movement in the Involvement of Baicalein-Induced Cytotoxicity in ZR-75-1 Human Breast Cancer Cells” (J Nat Prod, 2015).

The source made the active and inactive calls. The rule behind the calls is not given here.

Data set [1] deals with ZR-75-1. Description: Increase in intracellular Ca2+ level in human ZR-75-1 cells at 40 uM measured every 150 secs by fura-2-AM dye-based spectrofluorophotometric analysis in presence of Ca2+ containing medium with PKC inhibitor GF109203X. It is filed as functional, cell-based. Summed up: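 In Ca2+-containing medium (2 mM CaCl2), 2-APB (30 μM) or GF109203X (2 μM) was added 1 min before 40 μM compound to fura-2-loaded ZR-75-1 cells at 25 °C. Response = net area under curve over a 150 s interval, as % of compound alone. Mean ± SEM, n=3.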

Data set [2] deals with ZR-75-1. The data set is described as follows: Induction of apoptosis in human ZR-75-1 cells assessed as increase in cleaved caspase-3 level at 20 to 40 uM after 24 hrs by Western immunoblot analysis. It counts as functional, cell-based. Summed up: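 Confluent ZR-75-1 cells (3 × 10^6/dish) treated with 20, 30 or 40 μM compound for 24 h. Where used, 5 μM BAPTA-AM or 5 μM NAC was added before the compound. About 50 μg lysate protein run on 10% SDS-PAGE, transferred to PVDF, probed for cleaved caspase-9/-3 and β-actin, chemiluminescence. Densitometry normalized to β-actin. Three experiments.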

Data set [3] in a line: Cytotoxicity against human ZR-75-1 cells assessed as cell viability at 50 uM measured 20 mins post intracellular Ca2+ level detection by trypan blue exclusion assay relative to control. The conditions noted are these: read-out: Activity. It counts as cell-based. The procedure, abridged: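 Fura-2-loaded ZR-75-1 cells were held in the fluorescence cuvette with 50 μM compound. Viability was scored by trypan blue exclusion after 20 min of fluorescence recording.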

Data set [4] has as its system ZR-75-1. The data set is described as follows: Change in endoplasmic reticulum Ca2+ pump inhibitor thapsigargin-induced intracellular Ca2+ increase in human ZR-75-1 cells at 40 uM pretreated with thapsigargin followed by compound addition in presence of Ca2+ free medium. It counts as functional, cell-based. Summed up:
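ZR-75-1 cells loaded with 2 μM fura-2-AM for 30 min at 25 °C, then suspended in Ca2+-free medium (pH 7.4; 0.3 mM EGTA, 3 mM MgCl2). Stirred cuvette at 25 °C. Thapsigargin (1 μM) or BHQ (50 μM) given before or after 40 μM compound. Excitation 340/380 nm, emission 510 nm, read at 1 s intervals. [Ca2+]i calibrated with Triton X-100/CaCl2 then EGTA.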

For data set [5], the system named is ZR-75-1. Description: Cytotoxicity against human ZR-75-1 cells assessed as induction cell death at 20 to 50 uM after 24 hrs by WST-1 assay in presence of Ca2+ containing medium with Ca2+ chelator BAPTA-AM. It counts as functional, cell-based. Summed up: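 WST-1 assay on ZR-75-1 cells seeded at 10000 cells/well, exposed to 0–50 μM compound for 24 h. Where used, 5 μM BAPTA-AM was given for 1 h beforehand, then cells were washed with Ca2+-containing medium. WST-1 incubation 30 min, A450 read. Viability expressed as % of compound-free control. Six wells per treatment, three separate experiments.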

Data set [6] deals with ZR-75-1. Description: Increase in intracellular Ca2+ level in human ZR-75-1 cells at 40 uM treated for 60 secs post PLC inhibitor U73122 addition by fura-2-AM dye-based spectrofluorophotometric analysis in presence of Ca2+ free medium. It counts as functional, cell-based. The procedure, abridged: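 Performed in Ca2+-free medium with fura-2-loaded ZR-75-1 cells. Response expressed relative to 40 μM compound alone (100%). Three experiments.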

Data set [7] relates to ZR-75-1. The data set is described as follows: Induction of apoptosis in human ZR-75-1 cells at 20 to 40 uM after 24 hrs by annexin V-FITC/propidium iodide staining-based flow cytometric analysis in presence of Ca2+ chelator BAPTA-AM. It is filed as functional, cell-based. Summed up:
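ZR-75-1 cells exposed to 20–40 μM compound for 24 h, with 5 μM BAPTA-AM or NAC added first where indicated. Cells stained with Alexa Fluor 488 annexin V/PI for 15 min, at least 20000 cells analysed by flow cytometry (488 nm excitation, 530/575 nm filters). Early = annexin V+/PI−, late = annexin V+/PI+. Three independent biological replicates.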
(A flow cytometer gives signals particle by particle.)

For `O=c1cc(-c2ccccc2)oc2cc(O)c(O)c(O)c12` [BAICALEIN], the outcome in the data set on ZR-75-1 [1], in the data set on ZR-75-1 [4], with ZR-75-1 [5], with ZR-75-1 [6] and with ZR-75-1 [7] was inactive. For the same compound, the outcome with ZR-75-1 [2] was Active. In addition, the viability at 20 min, 50 µM in data set [3] came out at 95%.
